Experimental data reported in ChEMBL document CHEMBL1124429, “Heterocyclic analogues of benzamide antiarrhythmic agents” (J Med Chem, 1989).
Where “and” joins values, the source holds several entries; their conditions need not be identical. Equal entries are not always repeated. One block for each molecule: values may come before it.

Assays:
Canis familiaris [1] = species: Canis familiaris; assay: Percent change from control in the rate of rise of phase 0 of the action potential at 10 uM concentration on Canine Purkinje fibers.; value ranges from -17 - -7; format: organism-based, Canis lupus familiaris, Purkinje fiber; settings: dog, in vitro
Canis familiaris [2] = species: Canis familiaris; assay: Maximum Percent change from control in the rate of rise of phase 0 of the action potential at 100 uM concentration on Canine Purkinje fibers.; format: Canis lupus familiaris, Purkinje fiber; settings: dog, in vitro
Summary of the method: (§1)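 Isolated canine Purkinje fibers were superfused with physiological saline gassed with 95% O2/5% CO2 (pH 7.35–7.40) at 36 ± 0.5 °C. Paced at 1.0 Hz with 2-ms pulses at twice diastolic threshold. After up to 1 h stabilization, compounds were tested over 10^-8 to 10^-3 M, 30 min per concentration, one compound per fiber, with vehicle controls. Intracellular microelectrodes (3 M KCl) recorded Vmax and APD95; maximum percent change from control is reported with its concentration.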

Canis familiaris [3] = species: Canis familiaris; assay: Maximum Percent change from control in the rate of rise of phase 0 of the action potential at 30 uM concentration on Canine Purkinje fibers.; design: species or system Canis lupus familiaris, Purkinje fiber; settings: dog, in vitro; summary of the method: as §1
Canis familiaris [4] = species: Canis familiaris; assay: Maximum percent change in conduction time (CT) at 0.1 uM concentration tested on Canine ventricular muscle fibre; format: functional, Canis lupus familiaris, Muscle tissue
Summary of the method: (§2)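 Canine right ventricular papillary muscle strips were superfused at 36 ± 0.5 °C with saline gassed with 95% O2/5% CO2. Diastolic threshold was found with 2-ms stimuli at 4000 ms cycle length, then pacing at 4× threshold for 60 min equilibration. FRP was measured at 1000 ms cycle length by S1-S2 premature stimulus after every tenth S1. Conduction time came from a bipolar electrogram. Various compound concentrations were tested, one compound per strip, with vehicle controls. Percent change from control was taken at 10 µM, or the maximum change with its concentration; for N ≥ 3, mean with range.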

Canis familiaris [5] = species: Canis familiaris; assay: Maximum percent change in conduction time (CT) at 10 uM concentration tested on Canine ventricular muscle fibre; format: functional, Canis lupus familiaris, Muscle tissue; summary of the method: as §2
Canis familiaris [6] = species: Canis familiaris; assay: Percent change from control in conduction time (CT) at 10 uM concentration tested on Canine ventricular muscle fibre.; format: functional, Canis lupus familiaris, Muscle tissue; summary of the method: as §2
Canis familiaris [7] = species: Canis familiaris; assay: Maximum percent change in repolarization at 100 uM concentration on Canine Purkinje fibers.; format: functional, Canis lupus familiaris, Purkinje fiber; summary of the method: as §1
Canis familiaris [8] = species: Canis familiaris; assay: Maximum percent change in repolarization at 30 uM concentration on Canine Purkinje fibers.; format: functional, Canis lupus familiaris, Purkinje fiber; summary of the method: as §1
Canis familiaris [9] = species: Canis familiaris; assay: Percent change in repolarization at 10 Purkinje fibers.; value ranges from -19 - 1; format: functional, Canis lupus familiaris, Purkinje fiber
Summary of the method: (§3)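 Canine Purkinje fibers were held in oxygenated (95% O2–5% CO2) physiological saline, pH 7.35–7.40, at 36 ± 0.5 °C and paced at 1.0 Hz with 2-ms pulses at twice diastolic threshold. Intracellular microelectrodes (3 M KCl) recorded Vmax and APD95 simultaneously. After up to 1 h of stabilization, compounds were tested from 10^-8 to 10^-3 M with 30 min per concentration. One compound per fiber, with vehicle controls. For N ≥ 3, values are the mean with the range.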

Canis familiaris [10] = species: Canis familiaris; assay: Maximum percent change in functional refractory period (FRP) at 1 uM on Canine ventricular muscle fibre.; design: species or system Canis lupus familiaris, Muscle tissue; summary of the method: as §2
Canis familiaris [11] = species: Canis familiaris; assay: Percent change from control in the functional refractory period (FRP) at 10 uM conc. on Canine ventricular muscle fibre.; design: species or system Canis lupus familiaris, Muscle tissue; summary of the method: as §2
Canis familiaris [12] = species: Canis familiaris; assay: Maximum percent change in functional refractory period (FRP) at 100 uM on Canine ventricular muscle fibre.; design: species or system Canis lupus familiaris, Muscle tissue; summary of the method: as §2
Cavia porcellus = species: Cavia porcellus; assay: Concentration of compound which gives a 20% decrease in contractile force was tested on papillary muscle of guinea pig, activity was expressed as EC-20.; format: functional; settings: Muscle tissue
Summary of the method: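 Contractile force measured in an isolated cardiac muscle preparation. Value is the concentration giving a 20% decrease in force of contraction. NR marks that this decrease was not reached. Values come from individual experiments; for N ≥ 3, the mean is given with the range.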

Canis familiaris [13] = species: Canis familiaris; assay: Percent change from control in the rate of rise of phase 0 of the action potential at 10 uM concentration on Canine Purkinje fibers; value ranges from 8.0-4.0; design: species or system Canis lupus familiaris, Purkinje fiber; settings: dog
Canis familiaris [14] = species: Canis familiaris; assay: The maximum change from control in the rate of rise of phase 0 of the action potential at 10 uM concentration on Canine Purkinje fibers.; design: species or system Canis lupus familiaris, Purkinje fiber; settings: dog; summary of the method: as §3
Canis familiaris [15] = species: Canis familiaris; assay: The maximum percent change from control in the rate of rise of phase 0 of the action potential at 100 uM concentration on Canine Purkinje fibers.; design: species or system Canis lupus familiaris, Purkinje fiber; settings: dog, in vitro; summary of the method: as §3
Canis familiaris [16] = species: Canis familiaris; assay: Maximum percent change in conduction time (CT) at 100 uM concentration tested on Canine ventricular muscle fibre; format: functional, Canis lupus familiaris, Muscle tissue; summary of the method: as §2
Canis familiaris [17] = species: Canis familiaris; assay: Maximum percent change in conduction time (CT) at 1 uM concentration tested on Canine ventricular muscle fibre; format: functional, Canis lupus familiaris, Muscle tissue; summary of the method: as §2
Canis familiaris [18] = species: Canis familiaris; assay: Percent change from control in conduction time (CT) at 10 uM concentration tested on Canine ventricular muscle fibre; value ranges from -12.0-2.0; format: functional, Canis lupus familiaris, Muscle tissue; summary of the method: as §2
Canis familiaris [19] = species: Canis familiaris; assay: Maximum percent change in repolarization at 10 uM concentration on Canine Purkinje fibers.; format: functional, Canis lupus familiaris, Purkinje fiber; summary of the method: as §1
Canis familiaris [20] = species: Canis familiaris; assay: Percent change in repolarization at 10 Purkinje fibers.; format: functional, Canis lupus familiaris, Purkinje fiber; summary of the method: as §3
Canis familiaris [21] = species: Canis familiaris; assay: Maximum percent change in functional refractory period (FRP) at 100 uM on Canine ventricular muscle fibre; value ranges from 7-26; design: species or system Canis lupus familiaris, Muscle tissue; summary of the method: as §2
Canis familiaris [22] = species: Canis familiaris; assay: Percent change from control in the functional refractory period (FRP) at 10 uM concentration on Canine ventricular muscle fibre; value ranges from 2-17; design: species or system Canis lupus familiaris, Muscle tissue; summary of the method: as §2
Canis familiaris [23] = species: Canis familiaris; assay: Percent change from control in the rate of rise of phase 0 of the action potential at 10 uM concentration on Canine Purkinje fibers.; value ranges from -18 - -4; format: organism-based, Canis lupus familiaris, Purkinje fiber; settings: dog, in vitro
Canis familiaris [24] = species: Canis familiaris; assay: The maximum percent change in action potential (Vmax ) at concentration observed (100 uM was tested on Canine Purkinje fibers.; design: species or system Canis lupus familiaris, Purkinje fiber; settings: dog; summary of the method: as §3
Canis familiaris [25] = species: Canis familiaris; assay: Maximum percent change in conduction time (CT) at 100 uM concentration tested on Canine ventricular muscle fibre; value ranges from 6-27; format: functional, Canis lupus familiaris, Muscle tissue; summary of the method: as §2
Canis familiaris [26] = species: Canis familiaris; assay: Percent change from control in conduction time (CT) at 10 uM concentration tested on Canine ventricular muscle fibre.; M is minimal(<10% change in CT); format: functional; settings: Canis lupus familiaris, Muscle tissue; summary of the method: as §2
Canis familiaris [27] = species: Canis familiaris; assay: Maximum percent change in repolarization at 1 uM concentration on Canine Purkinje fibers.; format: functional, Canis lupus familiaris, Purkinje fiber; summary of the method: as §1
Canis familiaris [28] = species: Canis familiaris; assay: Percent change in repolarization at 10 Purkinje fibers.; value ranges from -6 -2; format: functional, Canis lupus familiaris, Purkinje fiber; summary of the method: as §3
Canis familiaris [29] = species: Canis familiaris; assay: Percent change from control in the functional refractory period (FRP) at 10 uM conc. on Canine ventricular muscle fibre.; value ranges from -1 - 16; design: species or system Canis lupus familiaris, Muscle tissue; summary of the method: as §2
Canis familiaris [30] = species: Canis familiaris; assay: Maximum percent change in functional refractory period (FRP) at 100 uM on Canine ventricular muscle fibre.; value ranges from -3 - 26; design: species or system Canis lupus familiaris, Muscle tissue; summary of the method: as §2
Canis familiaris [31] = species: Canis familiaris; assay: Maximum Percent change from control in the rate of rise of phase 0 of the action potential at 1 uM concentration on Canine Purkinje fibers.; design: species or system Canis lupus familiaris, Purkinje fiber; summary of the method: as §1

Vmax (Canis familiaris [1]): -11% | Vmax (Canis familiaris [2]): -45% | Vmax (Canis familiaris [3]): -20% and -26%
Compound: CCN(CC)CCCNC(=O)c1cc2cccc(O)c2[nH]1
CT (Canis familiaris [4]): -8% | CT (Canis familiaris [5]): -23% | CT (Canis familiaris [6]): -3% | APD95 (Canis familiaris [7]): -53% | APD95 (Canis familiaris [8]): -14% | APD95 (Canis familiaris [9]): -10% | FRP (Canis familiaris [10]): 8% | FRP (Canis familiaris [11]): 9% | FRP (Canis familiaris [12]): 19% | EC20 (Cavia porcellus): 36 µM

Vmax (Canis familiaris [13]): -1.5% | Vmax (Canis familiaris [14]): 4% | Vmax (Canis familiaris [15]): -10%
Compound: CCN(CC)CCNC(=O)c1ccc(N)cc1 [PROCAINAMIDE]
CT (Canis familiaris [16]): 4% | CT (Canis familiaris [17]): 5% | CT (Canis familiaris [18]): -3% | APD95 (Canis familiaris [7]): 3% | APD95 (Canis familiaris [19]): 1% | APD95 (Canis familiaris [20]): -1% | FRP (Canis familiaris [21]): 14.3% | FRP (Canis familiaris [22]): 8.7%

Vmax (Canis familiaris [23]): -10.5% | Vmax (Canis familiaris [24]): -19% | Vmax (Canis familiaris [3]): -22% and -26% | Vmax (Canis familiaris [31]): -14%
Compound: CCN(CC)CCNC(=O)c1cccc2[nH]ccc12
CT (Canis familiaris [25]): 14.7% | CT (Canis familiaris [26]): Minimal | APD95 (Canis familiaris [7]): -25% | APD95 (Canis familiaris [27]): -6% | APD95 (Canis familiaris [8]): -20% | APD95 (Canis familiaris [28]): -3% | FRP (Canis familiaris [29]): 6.3% | FRP (Canis familiaris [30]): 10.7%
